In BindingDB's records for doi:10.1016/j.bmc.2014.09.025 (Johns Hopkins University, 2014) one finds EC50 data, which are given here for one compound.

For the assay, the target named is T1, Mas-related G-protein coupled receptor member X1 (Mus musculus, UniProt Q8CIP3).
T1 sequence (Q8CIP3 whole entry): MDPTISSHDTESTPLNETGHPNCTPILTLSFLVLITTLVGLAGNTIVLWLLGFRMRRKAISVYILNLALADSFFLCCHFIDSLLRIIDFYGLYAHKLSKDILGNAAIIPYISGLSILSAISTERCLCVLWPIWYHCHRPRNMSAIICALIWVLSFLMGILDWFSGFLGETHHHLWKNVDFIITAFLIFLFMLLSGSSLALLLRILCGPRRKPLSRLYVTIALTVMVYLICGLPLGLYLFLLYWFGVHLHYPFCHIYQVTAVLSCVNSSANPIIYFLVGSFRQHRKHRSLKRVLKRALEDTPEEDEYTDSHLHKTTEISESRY
As to the kind of experiment: Agonist activity at mouse MrgC11 transfected in HEK293 cells by FLIPR assay. A digest of the protocol: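 Rodent Mrg receptors were transiently transfected into HEK293 or KNRK cells, which were plated at 25,000 cells/well and imaged 2 days later. Cells were loaded with 2 μM Fluo 4AM and 1% Trypan Red in HBSS for 50 min at 37°C, then held 10 min at room temperature.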

Compound `N=C(N)Nc1cccc(C(N)C(=O)N[C@@H](Cc2ccccc2)C(N)=O)c1` (stereo partly specified) returned an EC50 of 31.6 µM.
